The results in this text go back to ChEMBL document CHEMBL1146144, “Identification of a novel boron-containing antibacterial agent (AN0128) with anti-inflammatory activity, for the potential treatment of cutaneous diseases” (2006).

Format in all cases: functional
In one experiment the test system is Bacillus subtilis. Briefly: Antibacterial activity against Bacillus subtilis.
Another experiment deals with Cutibacterium acnes. Briefly: Antibacterial activity against Propionibacterium acnes.
A further experiment relates to Haemophilus influenzae. Briefly: Antibacterial activity against Haemophilus influenzae.
The subject of experiment [1] is Staphylococcus epidermidis. Briefly: Antibacterial activity against Staphylococcus epidermidis.
A further experiment has as its system Staphylococcus aureus. Briefly: Antibacterial activity against Staphylococcus aureus.
Experiment [2] relates to PBMC. Briefly: Inhibition of LPS-induced TNFalpha release in human PBMC at 10 uM relative to Dexamethasone. The method in brief:
(§1)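 Test compound at a single concentration of 10. Stimulation: LPS for 24 h (TNF-α, IL-1β), PHA for 24 h (IFN-γ), concanavalin A for 48 h (IL-4). Cytokines released were measured by ELISA. Inhibition is given as percent of untreated control.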

In experiment [3] the test system is PBMC. Briefly: Inhibition of LPS-induced IL1-beta release in human PBMC at 10 uM […]. The method in brief:
as §1

Experiment [4] has as its system PBMC. Briefly: Inhibition of concanavalin A-induced IL4 release in human PBMC at 10 uM relative to Dexamethasone. The method in brief:
as §1

In experiment [5] the test system is PBMC. Briefly: Inhibition of PHA-induced IFN-gamma release in human PBMC at 10 uM relative to Dexamethasone. The method in brief:
as §1

≈ marks a conversion by molar mass, not a printed value. A value given as a limit tells only on which side of the number the result lay.

On to `Cc1ccccc1B(OC(=O)c1ncccc1O)c1cccc(Cl)c1`, for which the MIC was 4 µg/mL (≈ 11.4 µM) in the experiment with Bacillus subtilis; 3 µg/mL (≈ 8.53 µM) in the experiment with Cutibacterium acnes; greater than 64 µg/mL in the experiment with Haemophilus influenzae; 8 µg/mL (≈ 22.8 µM) in [1]; 8 µg/mL (≈ 22.8 µM) with Staphylococcus aureus.

Take `O=C(OB(c1cccc(F)c1)c1cccc(F)c1)c1ncccc1O`: the MIC against Bacillus subtilis is greater than 64 µg/mL; against Cutibacterium acnes it was greater than 100 µg/mL; in the experiment on Haemophilus influenzae it was greater than 64 µg/mL; in [1], greater than 64 µg/mL; against Staphylococcus aureus it was greater than 64 µg/mL.

For `Cc1ccc(B(OC(=O)c2cc(C(=O)O)ccn2)c2ccc(C)c(Cl)c2)cc1Cl`, the MIC amounted to 3 µg/mL (≈ 7.01 µM) against Cutibacterium acnes, 4 µg/mL (≈ 9.34 µM) in [1] and 2 µg/mL (≈ 4.67 µM) against Staphylococcus aureus.

Usually inhibition stands for the relative decrease from the control value, in per cent. Consider `CC(=O)Oc1cccnc1C(=O)OB(c1ccc(C)c(Cl)c1)c1ccc(C)c(Cl)c1`, for which the MIC was 0.5 µg/mL (≈ 1.13 µM) in the experiment on Bacillus subtilis; 1 µg/mL (≈ 2.26 µM) in the experiment with Cutibacterium acnes; greater than 64 µg/mL with Haemophilus influenzae; 1 µg/mL (≈ 2.26 µM) in experiment [1]; 2 µg/mL (≈ 4.52 µM) with Staphylococcus aureus. For the same compound, the inhibition at 10 µM in the experiment on PBMC [2] was 101%; with PBMC [3] it was -49%.

For `O=C(OB(c1ccc(Cl)cc1)c1ccc(Cl)nc1)c1ncccc1O`, the MIC (against Haemophilus influenzae; in experiment [1]; in the experiment on Staphylococcus aureus) was 32 µg/mL (≈ 85.8 µM) throughout.

As for `O=C(OB(c1cccnc1)c1cccc(Cl)c1)c1ncccc1O`, the figures for the MIC (in the experiment on Haemophilus influenzae; in experiment [1]; with Staphylococcus aureus) were 32 µg/mL (≈ 94.5 µM), 32 µg/mL (≈ 94.5 µM) and 16 µg/mL (≈ 47.3 µM), respectively.

On to `Cc1ccc(B(OC(=O)c2ncccc2O)c2ccc(C)c(Cl)c2)cc1Cl`, for which the MIC in the experiment with Bacillus subtilis was 1 µg/mL (≈ 2.5 µM); against Cutibacterium acnes it was 0.3 µg/mL (≈ 0.75 µM); with Haemophilus influenzae, greater than 64 µg/mL; in [1], 0.5 µg/mL (≈ 1.25 µM); against Staphylococcus aureus, 1 µg/mL (≈ 2.5 µM). For the same compound, the inhibition at 10 µM in the experiment on PBMC [2] is 100%; with PBMC [4], -21%; with PBMC [3], 99%; in the experiment on PBMC [5], -20%.

With `Cc1ccc(B(OC(=O)c2ncccc2N)c2ccc(C)c(Cl)c2)cc1Cl`, the MIC was 2 µg/mL (≈ 5.01 µM) with Bacillus subtilis; 1 µg/mL (≈ 2.51 µM) with Cutibacterium acnes; greater than 64 µg/mL against Haemophilus influenzae; greater than 64 µg/mL in experiment [1]; greater than 64 µg/mL in the experiment on Staphylococcus aureus.

Consider `O=C(OB(c1ccc(Cl)cc1)c1cccnc1)c1ncccc1O`, for which the MIC turned out to be 16 µg/mL (≈ 47.3 µM) against Haemophilus influenzae, 32 µg/mL (≈ 94.5 µM) in experiment [1] and 64 µg/mL (≈ 189 µM) with Staphylococcus aureus.

Regarding `Cc1ccc(B(OC(=O)c2ccccn2)c2ccc(C)c(Cl)c2)cc1Cl`, the MIC in experiment [1] was greater than 64 µg/mL; in the experiment on Staphylococcus aureus it was 0.5 µg/mL (≈ 1.3 µM).

Consider `O=C(OB(c1ccc(Cl)cc1)c1ccc(Cl)cc1)c1ncccc1O`, for which the MIC with Bacillus subtilis came to 1 µg/mL (≈ 2.69 µM); in the experiment on Cutibacterium acnes, 1 µg/mL (≈ 2.69 µM); in the experiment with Haemophilus influenzae, 16 µg/mL (≈ 43 µM); in experiment [1], 1 µg/mL (≈ 2.69 µM); against Staphylococcus aureus it was 4 µg/mL (≈ 10.8 µM).

As for `Cc1ccc(B(OC(=O)c2ncccc2O)c2ccc(C)c(Cl)c2)cc1`, the MIC is 2 µg/mL (≈ 5.47 µM) against Bacillus subtilis; 3 µg/mL (≈ 8.21 µM) against Cutibacterium acnes; greater than 64 µg/mL against Haemophilus influenzae; 2 µg/mL (≈ 5.47 µM) in experiment [1]; 4 µg/mL (≈ 10.9 µM) in the experiment with Staphylococcus aureus.

With `Cc1ccc(B(OC(=O)c2ncccc2C(=O)c2ccccc2)c2ccc(C)c(Cl)c2)cc1Cl`, the MIC against Bacillus subtilis was 64 µg/mL (≈ 131 µM); with Cutibacterium acnes, 30 µg/mL (≈ 61.5 µM); in the experiment on Haemophilus influenzae, greater than 64 µg/mL; in experiment [1], 32 µg/mL (≈ 65.5 µM); with Staphylococcus aureus it was 0.5 µg/mL (≈ 1.02 µM).

Regarding `CCOc1ccc(B(OC(=O)c2ncccc2O)c2ccc(OCC)c(Cl)c2)cc1Cl`, the MIC in the experiment on Bacillus subtilis was 2 µg/mL (≈ 4.35 µM); against Cutibacterium acnes, 1 µg/mL (≈ 2.17 µM); against Haemophilus influenzae, greater than 64 µg/mL; in experiment [1], 2 µg/mL (≈ 4.35 µM); in the experiment on Staphylococcus aureus it was 2 µg/mL (≈ 4.35 µM).

Consider `CSc1cccc(B(OC(=O)c2ncccc2O)c2cccc(Cl)c2)c1`, for which the MIC was 4 µg/mL (≈ 10.4 µM) against Bacillus subtilis; 3 µg/mL (≈ 7.82 µM) in the experiment on Cutibacterium acnes; greater than 64 µg/mL against Haemophilus influenzae; 8 µg/mL (≈ 20.9 µM) in [1]; 8 µg/mL (≈ 20.9 µM) against Staphylococcus aureus.

`O=C(OB(c1cccc(Cl)c1)c1cccc(Cl)c1)c1ncccc1O`: the MIC against Bacillus subtilis was 16 µg/mL (≈ 43 µM); in the experiment with Cutibacterium acnes, 10 µg/mL (≈ 26.9 µM); in the experiment with Haemophilus influenzae it was 16 µg/mL (≈ 43 µM); in experiment [1] it was 8 µg/mL (≈ 21.5 µM); in the experiment with Staphylococcus aureus, no more than 0.125 µg/mL.

For `Cc1ccc(B(OC(=O)c2ncccc2C(=O)O)c2ccc(C)c(Cl)c2)cc1Cl`, the MIC turned out to be 8 µg/mL (≈ 18.7 µM) against Bacillus subtilis; 3 µg/mL (≈ 7.01 µM) in the experiment on Cutibacterium acnes; 8 µg/mL (≈ 18.7 µM) with Haemophilus influenzae; 4 µg/mL (≈ 9.34 µM) in experiment [1]; 0.125 µg/mL (≈ 0.292 µM) against Staphylococcus aureus.

Take `Cc1ccc(B(CCc2ccccc2)OC(=O)c2ncccc2O)cc1Cl`: the MIC against Bacillus subtilis was 1 µg/mL (≈ 2.63 µM); against Cutibacterium acnes, 1 µg/mL (≈ 2.63 µM); against Haemophilus influenzae, greater than 64 µg/mL; in experiment [1], 1 µg/mL (≈ 2.63 µM); in the experiment with Staphylococcus aureus it was 0.5 µg/mL (≈ 1.32 µM).

For the compound `O=C(OB(c1ccsc1)c1cccc(Cl)c1)c1ncccc1O`, the MIC against Bacillus subtilis came to 16 µg/mL (≈ 46.6 µM); in the experiment with Cutibacterium acnes it was 10 µg/mL (≈ 29.1 µM); in the experiment with Haemophilus influenzae, 32 µg/mL (≈ 93.1 µM); in experiment [1] it was 32 µg/mL (≈ 93.1 µM); against Staphylococcus aureus, 32 µg/mL (≈ 93.1 µM).

Regarding `O=C(OB(c1ccc(F)c(Cl)c1)c1ccc(F)c(Cl)c1)c1ncccc1O`, the MIC against Bacillus subtilis was found to be 8 µg/mL (≈ 19.6 µM); with Cutibacterium acnes, 3 µg/mL (≈ 7.35 µM); in the experiment with Haemophilus influenzae, 4 µg/mL (≈ 9.8 µM); in [1] it was 8 µg/mL (≈ 19.6 µM); in the experiment on Staphylococcus aureus, 1 µg/mL (≈ 2.45 µM).

For the compound `Cc1ccc(B(OC(=O)c2ccc(C(=O)O)cn2)c2ccc(C)c(Cl)c2)cc1Cl`, the MIC against Bacillus subtilis was 8 µg/mL (≈ 18.7 µM); with Cutibacterium acnes it was 3 µg/mL (≈ 7.01 µM); in the experiment on Haemophilus influenzae, 8 µg/mL (≈ 18.7 µM); in experiment [1], 8 µg/mL (≈ 18.7 µM); with Staphylococcus aureus, 0.5 µg/mL (≈ 1.17 µM). In addition, the inhibition at 10 µM in the experiment on PBMC [2] stood at 100%; with PBMC [4], 9%; in the experiment with PBMC [3] it was 80%; in the experiment with PBMC [5] it was 24%.

Take `CC[C@H]1OC(=O)[C@H](C)[C@@H](O[C@H]2C[C@@](C)(OC)[C@@H](O)[C@H](C)O2)[C@H](C)[C@@H](O[C@@H]2O[C@H](C)C[C@H](N(C)C)[C@H]2O)[C@](C)(O)C[C@@H](C)C(=O)[C@H](C)[C@@H](O)[C@]1(C)O` [ERYTHROMYCIN]: the MIC was 0.1 µg/mL (≈ 0.136 µM) against Bacillus subtilis; 0.1 µg/mL (≈ 0.136 µM) in the experiment with Cutibacterium acnes; 4 µg/mL (≈ 5.45 µM) with Haemophilus influenzae; 0.15 µg/mL (≈ 0.204 µM) in [1]; 0.5 µg/mL (≈ 0.681 µM) against Staphylococcus aureus. Further, the inhibition at 10 µM is 22% with PBMC [2] and -32% in the experiment on PBMC [3].

Take `CN(C)c1ccc(B(OC(=O)c2ncccc2O)c2ccc(N(C)C)c(Cl)c2)cc1Cl`: the MIC is 64 µg/mL (≈ 140 µM) in the experiment with Bacillus subtilis, greater than 64 µg/mL with Haemophilus influenzae, 32 µg/mL (≈ 69.8 µM) in experiment [1] and 32 µg/mL (≈ 69.8 µM) with Staphylococcus aureus.

On to `Cc1cc(Cl)ccc1B(OC(=O)c1ncccc1O)c1ccc(Cl)cc1C`, for which the MIC in the experiment on Bacillus subtilis was found to be 0.5 µg/mL (≈ 1.25 µM); with Cutibacterium acnes it was 0.3 µg/mL (≈ 0.75 µM); in the experiment with Haemophilus influenzae it was 16 µg/mL (≈ 40 µM); in experiment [1] it was 2 µg/mL (≈ 5 µM); in the experiment on Staphylococcus aureus, 4 µg/mL (≈ 10 µM). Further, the inhibition at 10 µM in the experiment with PBMC [2] was 101%; in the experiment on PBMC [4] it was 57%; with PBMC [3] it was 103%; in the experiment on PBMC [5], 15%.
